Measurements taken from ChEMBL document CHEMBL1800075, “Tricyclic imidazole antagonists of the Neuropeptide S Receptor” (Bioorg Med Chem Lett, 2010).

Assays:
[1] = molecular target: T1, Neuropeptide S receptor (Homo sapiens, UniProt Q6W5P4); assay: Antagonist activity at human recombinant NPS receptor expressed in CHOK1 cells assessed as inhibition of NPS-induced calcium mobilization by FLIPR assay; type: functional, cell-based, CHO-K1
T1 sequence (Q6W5P4 whole entry): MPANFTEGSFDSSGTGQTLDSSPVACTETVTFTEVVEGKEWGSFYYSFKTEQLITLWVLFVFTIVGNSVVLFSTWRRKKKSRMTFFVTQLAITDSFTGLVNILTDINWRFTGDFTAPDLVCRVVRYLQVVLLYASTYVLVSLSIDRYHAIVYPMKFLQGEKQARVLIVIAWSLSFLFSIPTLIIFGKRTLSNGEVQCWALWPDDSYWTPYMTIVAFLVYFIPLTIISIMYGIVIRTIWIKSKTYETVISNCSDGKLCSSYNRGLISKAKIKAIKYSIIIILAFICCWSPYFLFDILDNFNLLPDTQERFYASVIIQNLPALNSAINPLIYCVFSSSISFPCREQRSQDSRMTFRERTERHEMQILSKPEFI
Method in brief: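 Dual-sequence FLIPR Ca2+ mobilization on CHOK1 cells expressing recombinant NPSR, plated 24 h ahead at 15 K cells/well. Cells washed and loaded with Fluo4AM for 1 h at 37 °C, 5% CO2. Inhibition taken relative to NPS-stimulated control wells; IC50 from 4-parameter logistic fits; mean ± S.D. of multiple determinations.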

[2] = molecular target: rat MDR1 (ABCB1, P-glycoprotein) (Rattus norvegicus, UniProt P43245); assay: Permeability of the compound assessed as rat MDR1-mediated directional transport ratio by cell based assay; settings: not told
Method in brief: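 Rat MDR1 directional transport ratio, calculated as (B–A)/(A–B). Average of three experiments; interassay variability 20%.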

[3] = Passive permeability of the compound; type: ADME; settings: not told
[4] = Unbound fraction in rat plasma by ultracentrifugation; type: ADME, cell-free
[5] = Clearance in iv dosed rat; type: ADME, organism-based; settings: in vivo
Method in brief: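 IV clearance in rats measured in cassette dosing experiments.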

[6] = molecular target: T2, Thromboxane A2 receptor (Homo sapiens, UniProt P21731); assay: Inhibition of thromboxane A2 receptor
T2 sequence (P21731 whole entry): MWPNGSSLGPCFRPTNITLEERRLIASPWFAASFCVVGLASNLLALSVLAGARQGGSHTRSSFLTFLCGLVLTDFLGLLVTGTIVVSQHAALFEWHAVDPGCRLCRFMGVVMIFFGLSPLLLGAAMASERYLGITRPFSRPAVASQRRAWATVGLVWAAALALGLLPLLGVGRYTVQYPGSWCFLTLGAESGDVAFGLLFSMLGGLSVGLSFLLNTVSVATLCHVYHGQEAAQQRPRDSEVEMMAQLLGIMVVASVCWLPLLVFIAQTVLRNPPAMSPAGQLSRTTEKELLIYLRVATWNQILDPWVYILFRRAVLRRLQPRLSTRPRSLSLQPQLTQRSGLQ

[7] = Ratio drug level in CSF to plasma in rat at 75 mg/kg, ip; type: ADME, organism-based; design: dose 75 mg/kg, route intraperitoneal
Method in brief: (§1)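 Compound given to rats at 75 mpk IP as a solution in 25% HPB-cyclodextrin. CSF and plasma sampled at 30 min and 2 h.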

[8] = Drug level in rat cerebrospinal fluid at 75 mg/kg, ip after 30 mins; type: ADME, organism-based; design: dose 75 mg/kg, route intraperitoneal; settings: read-out: Drug uptake; method in brief: as §1
[9] = Drug level in rat cerebrospinal fluid at 75 mg/kg, ip after 2 hrs; type: ADME, organism-based; design: dose 75 mg/kg, route intraperitoneal; settings: read-out: Drug uptake; method in brief: as §1
[10] = Lipophilicity, log D of the compound by HPLC method; type: physicochemical
[11] = Inhibition of melatonin receptor
[12] = Inhibition of sodium channel site 2
[13] = AUC (0 to infinity) in rat at 2 mg/kg, po; type: ADME, organism-based; design: time infinity, dose 2 mg/kg, route oral; settings: plasma
[14] = Drug level in plasma of rat at 30 mg/kg, ip measured after 30 mins; type: ADME, organism-based; design: dose 30 mg/kg, route intraperitoneal
Method in brief: (§2)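 Compound dosed to rats at 30 mpk IP. Plasma levels measured at 30 min, 1 h and 2 h. Unbound exposures obtained by correcting for plasma free fraction.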

[15] = system: Plasma; assay: Unbound free concentration in rat plasma at 30 mg/kg, ip measured after 30 mins; type: ADME, organism-based; design: dose 30 mg/kg, route intraperitoneal; settings: in vivo, 0.5 h; method in brief: as §2
[16] = AUC (0 to infinity) in rat at 10 mg/kg, po; type: ADME, organism-based; design: time infinity, dose 10 mg/kg, route oral; settings: plasma
[17] = system: Plasma; assay: Unbound free concentration in rat plasma at 30 mg/kg, ip measured after 2 hrs; type: ADME, organism-based; design: dose 30 mg/kg, route intraperitoneal; settings: in vivo; method in brief: as §2
[18] = Drug level in plasma of rat at 30 mg/kg, ip measured after 2 hrs; type: ADME, organism-based; design: dose 30 mg/kg, route intraperitoneal; method in brief: as §2
[19] = molecular target: Cannabinoid receptor 1 (Homo sapiens, UniProt P21554); assay: Inhibition of CB1 receptor
[20] = Drug level in plasma of rat at 30 mg/kg, ip measured after 1 hr; type: ADME, organism-based; design: dose 30 mg/kg, route intraperitoneal; method in brief: as §2
[21] = system: Plasma; assay: Unbound free concentration in rat plasma at 30 mg/kg, ip measured after 1 hr; type: ADME, organism-based; design: dose 30 mg/kg, route intraperitoneal; settings: in vivo; method in brief: as §2
[22] = Lipophilicity, log P of the compound; type: physicochemical; settings: octanol/water

Chain of rat MDR1 (ABCB1, P-glycoprotein) (P43245 whole entry): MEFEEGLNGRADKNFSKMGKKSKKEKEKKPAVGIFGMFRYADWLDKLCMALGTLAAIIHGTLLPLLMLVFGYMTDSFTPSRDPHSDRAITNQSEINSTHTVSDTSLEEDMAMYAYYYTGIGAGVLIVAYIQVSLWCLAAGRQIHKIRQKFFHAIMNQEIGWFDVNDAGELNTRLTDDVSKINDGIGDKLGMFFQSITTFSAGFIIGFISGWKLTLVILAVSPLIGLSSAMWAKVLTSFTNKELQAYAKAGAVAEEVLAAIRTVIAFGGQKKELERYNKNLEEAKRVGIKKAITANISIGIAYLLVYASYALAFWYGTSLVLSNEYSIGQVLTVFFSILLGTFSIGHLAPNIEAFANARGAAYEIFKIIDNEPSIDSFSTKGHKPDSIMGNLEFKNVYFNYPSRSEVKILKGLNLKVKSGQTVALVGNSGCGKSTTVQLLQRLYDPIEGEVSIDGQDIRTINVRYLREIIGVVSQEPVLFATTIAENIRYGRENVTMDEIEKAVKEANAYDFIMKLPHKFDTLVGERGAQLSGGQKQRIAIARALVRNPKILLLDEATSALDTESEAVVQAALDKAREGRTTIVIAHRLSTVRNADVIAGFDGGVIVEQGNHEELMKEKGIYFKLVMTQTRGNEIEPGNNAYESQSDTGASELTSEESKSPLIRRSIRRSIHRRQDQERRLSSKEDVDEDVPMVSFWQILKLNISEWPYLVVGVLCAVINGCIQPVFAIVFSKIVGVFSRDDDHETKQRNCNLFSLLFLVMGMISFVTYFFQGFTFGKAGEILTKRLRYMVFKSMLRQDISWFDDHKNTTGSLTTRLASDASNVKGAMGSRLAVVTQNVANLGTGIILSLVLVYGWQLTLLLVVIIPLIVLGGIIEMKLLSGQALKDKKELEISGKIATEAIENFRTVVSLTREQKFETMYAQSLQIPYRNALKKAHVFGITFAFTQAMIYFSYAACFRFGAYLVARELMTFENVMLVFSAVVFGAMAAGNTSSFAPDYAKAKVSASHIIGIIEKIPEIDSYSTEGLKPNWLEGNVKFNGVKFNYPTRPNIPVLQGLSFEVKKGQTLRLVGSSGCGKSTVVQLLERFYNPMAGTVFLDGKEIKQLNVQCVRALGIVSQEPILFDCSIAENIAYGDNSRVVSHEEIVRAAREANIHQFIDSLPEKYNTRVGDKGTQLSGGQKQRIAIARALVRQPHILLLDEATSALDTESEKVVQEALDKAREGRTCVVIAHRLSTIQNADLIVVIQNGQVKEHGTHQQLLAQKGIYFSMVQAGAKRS
Chain of Cannabinoid receptor 1 (P21554 whole entry): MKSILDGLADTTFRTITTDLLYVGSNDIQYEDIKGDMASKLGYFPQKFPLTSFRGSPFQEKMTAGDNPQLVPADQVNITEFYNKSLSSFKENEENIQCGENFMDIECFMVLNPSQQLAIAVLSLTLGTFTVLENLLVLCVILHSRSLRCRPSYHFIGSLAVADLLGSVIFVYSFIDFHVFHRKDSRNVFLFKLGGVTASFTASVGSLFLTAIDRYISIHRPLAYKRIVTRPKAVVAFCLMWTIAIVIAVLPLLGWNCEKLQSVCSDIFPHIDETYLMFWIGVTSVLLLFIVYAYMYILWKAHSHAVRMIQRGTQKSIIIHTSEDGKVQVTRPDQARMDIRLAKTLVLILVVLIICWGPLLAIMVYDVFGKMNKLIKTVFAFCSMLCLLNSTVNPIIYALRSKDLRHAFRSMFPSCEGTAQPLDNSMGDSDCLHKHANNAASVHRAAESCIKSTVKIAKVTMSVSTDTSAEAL

| SMILES | IC50 [1] | efflux ratio [2] | fraction unbound [4] | also measured |
| --- | --- | --- | --- | --- |
| N#Cc1ccc(C2(CC3CCCCC3)c3ccccc3-c3nccn32)cc1 (configuration not stated) | 114 nM | 1.6 |  | Papp [3]: 17 ×10⁻⁶ cm/s |
| N#Cc1ccccc1CC1(c2ccc(Br)cc2)c2ccccc2-c2nccn21 (racemic) | 369 nM | 1.7 | < 0.01 | Papp [3]: 17 ×10⁻⁶ cm/s |
| Brc1ccc(C2(CC3CCCC3)c3ccccc3-c3nccn32)cn1 (configuration not stated) | 851 nM | 1.3 | 0.013 | Papp [3]: 25 ×10⁻⁶ cm/s |
| N#Cc1cccc(C2(Cc3ccccc3)c3ccccc3-c3nccn32)c1 (configuration not stated) | 3170 nM |  |  |  |
| Clc1ccc(C2(Cc3ccccc3)c3ccccc3-c3nccn32)cc1 (configuration not stated) | 358 nM |  |  |  |
| Fc1ccc(C2(CC3CCOCC3)c3ccccc3-c3nccn32)cc1 (configuration not stated) | 660 nM |  |  |  |
| N#Cc1ccc(C2(CC3CCCC3)c3ccccc3-c3nccn32)cc1 (configuration not stated) | 145 nM | 0.6 | 0.011 | Papp [3]: 22 ×10⁻⁶ cm/s |
| Fc1ccc(C2(Cc3ccccc3)c3ccccc3-c3nccn32)cc1 (configuration not stated) | 336 nM |  |  |  |
| COc1ccc2c(c1)C(CC1CCOCC1)(c1ccc(Cl)cc1)n1ccnc1-2 (configuration not stated) | 82 nM | 1.3 | 0.016 | IC50 [6]: 7000 nM; Ratio [7]: 1%; concentration at 0.5 h [8]: 594 nM; concentration at 2 h [9]: 153 nM; logD [10]: 3.2; IC50 [11]: 1300 nM; IC50 [12]: 4000 nM; AUC(0-inf) [13]: 0.114 µM·h |
| Brc1ccc(C2(Cc3ccccc3)c3cccnc3-c3nccn32)cc1 (configuration not stated) | 1460 nM |  |  |  |
| Brc1ccc(C2(CCC3CCOCC3)c3ccccc3-c3nccn32)cc1 (racemic) | 154 nM |  |  |  |
| N#Cc1ccc(C2(CC3CCOCC3)c3ccccc3-c3nccn32)cc1 (configuration not stated) | 635 nM |  |  |  |
| CCN(CC)C(=O)CCC1(c2ccc(Cl)cc2)c2c(OC)cccc2-c2nccn21 (configuration not stated) | 43 nM | 2.9 | 0.013 | concentration at 0.5 h [14]: 7800 nM; Cp(f) [15]: 101 nM; AUC(0-inf) [16]: 1.15 µM·h; Cp(f) [17]: 39 nM; concentration at 2 h [18]: 3000 nM; IC50 [19]: 6000 nM; concentration at 1 h [20]: 5100 nM; Cp(f) [21]: 66 nM |
| Brc1ccc(C2(CC3CCCCC3)c3ccccc3-c3nccn32)cc1 (racemic) | 254 nM |  |  |  |
| N#Cc1ccc(C2(Cc3ccccc3)c3ccccc3-c3nccn32)cc1 (configuration not stated) | 387 nM | 0.9 | 0.17 | Papp [3]: 33 ×10⁻⁶ cm/s |
| COc1cccc2c1C(CC1CCOCC1)(c1ccc(Cl)cc1)n1ccnc1-2 (configuration not stated) | 46 nM |  | 0.008 | AUC(0-inf) [16]: 0.425 µM·h |
| CCN(CC)C(=O)CCC1(c2ccc(Cl)cc2)c2ccccc2-c2nccn21 (racemic) |  |  |  | AUC(0-inf) [16]: 0.18 µM·h; clearance [5]: 38 mL/min/kg |
| Brc1ccc(C2(CC3CCOCC3)c3ccccc3-c3nccn32)cc1 (racemic) | 92 nM | 1.2 | 0.19 | clearance [5]: 48 mL/min/kg; Papp [3]: 31 ×10⁻⁶ cm/s |
| Brc1ccc(C2(Cc3ccccc3)c3ccccc3-c3nccn32)cc1 (stereo in doubt; 2) | 163 nM |  | 0.01 | logP [22]: > 3.8; Papp [3]: 10 ×10⁻⁶ cm/s |
| Brc1ccc(C2(Cc3ccccc3)c3ccccc3-c3nccn32)cn1 (configuration not stated) | 1500 nM |  |  |  |
| Cc1ccc(C2(Cc3ccccc3)c3ccccc3-c3nccn32)cc1 (configuration not stated) | 1320 nM |  |  |  |
| Brc1ccc(C2(Cc3ccccc3)c3ccccc3-c3nccn32)cc1 (racemic) | 380 nM |  |  |  |
| Brc1ccc(C2(Cc3cccnc3)c3ccccc3-c3nccn32)cc1 (racemic) | 351 nM | 2.1 | 0.021 | Papp [3]: 31 ×10⁻⁶ cm/s |
| Brc1ccc(C2(Cc3ccccc3)c3ccccc3-c3nccn32)nc1 (configuration not stated) | 2180 nM |  |  |  |
| Brc1cccc(C2(Cc3ccccc3)c3ccccc3-c3nccn32)c1 (configuration not stated) | 1730 nM |  |  |  |

Continued, in another order:

| IC50 [1] | efflux ratio [2] | fraction unbound [4] | SMILES | also measured |
| --- | --- | --- | --- | --- |
| 138 nM | 2.3 | 0.007 | CCN(C(=O)CCC1(c2ccc(Cl)cc2)c2ccccc2-c2nccn21)C(C)C (racemic) | clearance [5]: 31 mL/min/kg |
| 90 nM | 2.1 | 0.022 | CCN(CC)C(=O)CCC1(c2ccc(Cl)cc2)c2ccccc2-c2nccn21 (single isomer, unassigned) |  |
| 321 nM |  |  | Brc1ccc(C2(CC3CCCC3)c3ccccc3-c3nccn32)cc1 (racemic) |  |
| 131 nM | 1.6 | 0.011 | CCC1CCCCN1C(=O)CCC1(c2ccc(Cl)cc2)c2ccccc2-c2nccn21 (mixture of isomers) | clearance [5]: 20 mL/min/kg |
| 50 nM | 2.2 | 0.007 | COc1ccc2c(c1)C(CCC(=O)N1[C@H](C)CC[C@@H]1C)(c1ccc(Cl)cc1)n1ccnc1-2 (some centres not stated) | AUC(0-inf) [13]: 0.115 µM·h |
| 95 nM | 1.7 | 0.006 | O=C(CCC1(c2ccc(Cl)cc2)c2ccccc2-c2nccn21)N1C2CCCC1CC2 (mixture of isomers) | clearance [5]: 34 mL/min/kg |
| 96 nM | 1.4 | 0.008 | CC(C)N(C(=O)CCC1(c2ccc(Cl)cc2)c2ccccc2-c2nccn21)C(C)C (racemic) | clearance [5]: 26 mL/min/kg |
| 134 nM | 1.4 | 0.018 | Clc1ccc(C2(CC3CCOCC3)c3ccccc3-c3nccn32)cc1 (configuration not stated) | Papp [3]: 31 ×10⁻⁶ cm/s |
| 126 nM | 34.2 | 0.081 | CC(C1CCN(C(=O)CCC2(c3ccc(Cl)cc3)c3ccccc3-c3nccn32)CC1)N1CCCC1 (mixture of isomers) | clearance [5]: 38 mL/min/kg |
| 239 nM | 2 | 0.029 | CC(C1CCN(C(=O)CCC2(c3ccc(Cl)cc3)c3ccccc3-c3nccn32)CC1)N1CCC(F)(F)C1 (mixture of isomers) | clearance [5]: 38 mL/min/kg |
| 92 nM | 1.5 | 0.006 | C[C@@H]1CC[C@H](C)N1C(=O)CCC1(c2ccc(Cl)cc2)c2ccccc2-c2nccn21 (mixture of isomers) | clearance [5]: 36 mL/min/kg |
